# Active and inactive are the calls of the source. The rule behind the calls is not given here.
# Key:
# MDCK = assay: Cytotoxicity against dog MDCK cells at 30 uM; assay type: functional, cell-based; settings: Canis lupus familiaris
# MEF [1] = assay: Antiproliferative activity against mouse MEF cells expressing KRAS G12V mutant assessed as reduction in cell growth incubated for 72 hrs by CyQuant proliferation assay; assay type: functional, cell-based
# In short: (§1)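 Cells seeded in 96-well plates; after 24 h fresh growth medium with 0.1% DMSO vehicle or drug added (highest dose 30 µM for cancer lines), grown 72 h at 37 °C, 5% CO2. Live cell number measured by CyQUANT fluorescence. IC50 from three independent experiments. MEFs were isogenic lines carrying oncogenic BRAF or KRAS.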
# MEF [2] = assay: Antiproliferative activity against mouse MEF cells expressing KRAS G12D mutant assessed as reduction in cell growth incubated for 72 hrs by CyQuant proliferation assay; assay type: functional, cell-based; in short: as §1
# [3] = Antiproliferative activity against human MPANC96 cells expressing KRAS mutant assessed as reduction in cell growth incubated for 72 hrs by CyQuant proliferation assay; assay type: functional, cell-based; settings: MPANC96, 72 h; in short: as §1
# Ishikawa = assay: Antiproliferative activity against human Ishikawa cells expressing wild type KRAS assessed as reduction in cell growth incubated for 72 hrs by CyQuant proliferation assay; assay type: functional, cell-based; in short: as §1
# KLE = assay: Antiproliferative activity against human KLE cells expressing wild type KRAS assessed as reduction in cell growth upto 30 uM incubated for 72 hrs by CyQuant proliferation assay; assay type: functional, cell-based; settings: dose microM <=30, time 72.0 hrs; in short: as §1
# Caenorhabditis elegans = assay: In vivo inhibition of KRAS signaling in Caenorhabditis elegans lin-1 L1 harboring let60 […] mutant assessed as reduction in multi-vulva phenotype measured after 4 to 5 days culturing in buffer containing Escherichia coli OP50 by DIC/Nomarski microscopic analysis; assay type: functional, organism-based; settings: dose 0.1-30 µM, time 4-5 day
# In short: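 let-60 (n1046) or lin-1 L1 larvae cultured in M9 buffer with E. coli OP50 plus DMSO vehicle or compound at 0.1, 0.3, 1, 3, 10 or 30 µM. After 4–5 days, adults were scored for multi-vulva by DIC/Nomarski microscopy.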
# MIA PaCa-2 [4] = assay: Antitumor activity against human MIA PaCa-2 cells harboring KRAS mutant xenografted in nu/nu mouse assessed as reduction in tumor growth at 2.5 to 5 mg/kg, ip administered once daily for 5 days with 2 days break by caliper analysis; assay type: functional, organism-based; settings: dose 2.5-5 mg/kg, time 5.0 day
# In short: (§2)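 Female nu/nu mice given 2 × 10⁶ early-passage MiaPaCa-2 cells subcutaneously in the right flank, randomized 10 per group. Dosing began when tumors reached 100 mm³: 1, 2.5 or 5 mg/kg i.p. daily for 5 days with 2 days off, vehicle DMSO. Caliper readings every 3–4 days, V = 0.52 × length × width². Animals sacrificed when any tumor reached 1500 mm³.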
# [5] = Toxicity in nu/nu mouse xenografted with human MIA PaCa-2 cells assessed as effect on body weight at 1 to 5 mg/kg, ip administered once daily for 5 days with 2 days break; assay type: organism-based; settings: in vivo, 120 h, dose 1-5 mg/kg, time 5 day
# MIA PaCa-2 [6] = assay: Antitumor activity human MIA PaCa-2 cells harboring KRAS mutation xenografted in nu/nu mouse assessed as induction of apoptosis by measuring increase in cleaved caspase 3 level in tumor at 1 to 5 mg/kg, ip administered once daily for 5 days with 2 days break by immunohistochemistry; assay type: functional, organism-based; settings: dose 1-5 mg/kg, time 5.0 day
# In short: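 Paraffin tumor sections of 4–5 µm were deparaffinized and given heat antigen retrieval in 10 mM sodium citrate. Endogenous peroxidase was quenched and sections blocked in 2.5% normal goat serum. Primary antibody (pERK or cleaved caspase 3) applied overnight at 4 °C, biotinylated secondary 1:250 for 45 min at rt, then ABC reagent 30 min and DAB development. Rabbit IgG served as control.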
# Mus musculus = assay: In vivo inhibition of Ca2+ channel in nu/nu mouse xenografted with human MIA PaCa-2 cells harboring KRAS mutation assessed as blood vessel dialation in tumor at 1 to 5 mg/kg, ip administered once daily for 5 days with 2 days break by immunostaining; assay type: functional, organism-based; settings: dose 1-5 mg/kg, time 5.0 day
# [7] = target: T1, Sphingomyelin phosphodiesterase (Homo sapiens) (UniProt P17405); assay: Inhibition of human GFP-tagged ASM expressed in dog MDCK cells using sphingomyelin as substrate at 5 uM incubated for 48 hrs by Amplex Red dye based fluorescence analysis; assay type: cell-based
# T1 sequence (whole entry): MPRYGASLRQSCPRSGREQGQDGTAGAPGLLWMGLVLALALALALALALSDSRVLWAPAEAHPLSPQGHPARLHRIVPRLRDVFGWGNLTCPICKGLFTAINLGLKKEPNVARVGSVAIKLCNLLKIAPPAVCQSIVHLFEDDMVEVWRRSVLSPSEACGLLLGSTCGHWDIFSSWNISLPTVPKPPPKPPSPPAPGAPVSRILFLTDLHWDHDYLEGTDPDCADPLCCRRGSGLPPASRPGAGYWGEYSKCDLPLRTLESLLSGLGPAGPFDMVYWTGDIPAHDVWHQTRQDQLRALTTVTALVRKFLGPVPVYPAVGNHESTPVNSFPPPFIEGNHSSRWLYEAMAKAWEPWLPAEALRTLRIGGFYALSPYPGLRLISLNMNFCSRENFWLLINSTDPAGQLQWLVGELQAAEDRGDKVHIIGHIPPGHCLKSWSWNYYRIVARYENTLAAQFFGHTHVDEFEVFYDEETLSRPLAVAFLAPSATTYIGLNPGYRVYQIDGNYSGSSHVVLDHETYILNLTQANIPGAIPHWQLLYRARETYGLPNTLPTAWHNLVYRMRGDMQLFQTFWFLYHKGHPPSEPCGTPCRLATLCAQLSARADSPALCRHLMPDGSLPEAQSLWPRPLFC
# In short: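 MDCK cells stably expressing human SMPD1-GFP treated 48 h at 5 µM. Whole-cell lysate, made without DTT, mixed with 50 mM sodium acetate pH 5.0 plus sphingomyelin and held 1 h at 37 °C. pH then raised to 7.4 with Amplex Red mix (100 µM Amplex Red, 2 U/mL HRP, 0.2 U/mL choline oxidase, 8 U/mL alkaline phosphatase, 100 mM Tris pH 8.0), 60 min at 37 °C. Fluorescence read at Ex 540/Em 590 nm. Controls: 0.1 U/mL SMase (positive), buffer alone (negative).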
# MIA PaCa-2 [8] = assay: Antiproliferative activity against human MIA PaCa-2 cells expressing KRAS mutant assessed as reduction in cell growth incubated for 72 hrs by CyQuant proliferation assay; assay type: functional, cell-based; settings: MIA PaCa-2, 72 h; in short: as §1
# Caco-2 = assay: Antiproliferative activity against human Caco-2 cells expressing wild type KRAS assessed as reduction in cell growth incubated for 72 hrs by CyQuant proliferation assay; assay type: functional, cell-based; settings: Caco-2, 72 h; in short: as §1
# MIA PaCa-2 [9] = assay: Antitumor activity against human MIA PaCa-2 cells harboring KRAS mutant xenografted in nu/nu mouse assessed as reduction in tumor growth at 1 to 5 mg/kg, ip administered once daily for 5 days with 2 days break by caliper analysis; assay type: functional, organism-based; settings: dose 1-5 mg/kg, time 5.0 day; in short: as §2
# BXPC-3 = assay: Antitumor activity against human BXPC-3 cells harboring wild type KRAS xenografted in nu/nu mouse assessed as reduction in tumor growth at 1 mg/kg, ip administered once daily for 5 days with 2 days break by caliper analysis; assay type: functional, organism-based; settings: time 5.0 day
# In short: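 BxPC3 xenografts in nu/nu mice dosed i.p. with compound or DMSO vehicle on a schedule of daily for 5 days and 2 days off. Tumor size measured by external caliper every 3–4 days.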
IC50 (MIA PaCa-2 [8]),IC50 (Caco-2),SMILES,Activity (MDCK),IC50 (MEF [1]),IC50 (MEF [2]),IC50 [3],IC50 (Ishikawa),Activity (KLE),inhibition (Caenorhabditis elegans),Activity (MIA PaCa-2 [4]),Activity [5],Activity (MIA PaCa-2 [6]),inhibition (Mus musculus),inhibition [7],Activity (MIA PaCa-2 [9]),Activity (BXPC-3)
–,–,COc1ccc([C@@H](C)N(CC=C(c2ccccc2)c2ccccc2)CCCN2CCN(C)CC2)cc1,Active,2.9 µM,2.4 µM,4.2 µM,11 µM,inactive,Dose-Dependent Effect,Active,Non-Toxic,Active,inactive,Active,–,–
3.1 µM,4.2 µM,COc1ccc([C@@H](C)N(CC=C(c2ccccc2)c2ccccc2)CCN2CCCC2)cc1,Active,2.6 µM,3.9 µM,3.8 µM,17.3 µM,inactive,Dose-Dependent Effect,–,Non-Toxic,Active,inactive,Active,Active,inactive

# Source: ChEMBL document CHEMBL4814013, “Scaffold repurposing of fendiline: Identification of potent KRAS plasma membrane localization inhibitors” (Eur J Med Chem, 2021)
